Results published in ChEMBL document CHEMBL2331324, “Synthesis and biological evaluation of guanidino analogues of roscovitine” (Eur J Med Chem, 2013).

Experiments:
[1] = target: Serine/threonine-protein kinase OSR1 (Homo sapiens) (UniProt O95747); assay: Inhibition of recombinant OSR1 (unknown origin) assessed as residual activity using [gamma-33P]ATP as substrate at 1 uM
How it was run: (§1)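 Selectivity panel run under previously published conditions. Screened at 1 μM in duplicate. Reactions started with [γ-33P]ATP (800 cpm/pmol) at 5, 20 or 50 μM, chosen to be at or below each enzyme's ATP Km. Stopped with phosphoric acid, spotted onto P81 filters. Result expressed as residual kinase activity.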

[2] = target: Tyrosine-protein kinase ABL1 (Homo sapiens) (UniProt P00519); assay: Inhibition of recombinant ABL (unknown origin) assessed as residual activity using [gamma-33P]ATP as substrate at 1 uM
How it was run: (§2)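 Recombinant kinase panel screened at 1 µM in duplicate. Reactions started with [γ-33P]ATP (800 cpm/pmol) at 5, 20 or 50 µM, chosen to sit at or below each enzyme's ATP Km. Stopped with phosphoric acid and spotted onto P81 filters. Result given as residual kinase activity.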

[3] = target: Dual specificity protein kinase TTK (Homo sapiens) (UniProt P33981); assay: Inhibition of recombinant TTK (unknown origin) assessed as residual activity using [gamma-33P]ATP as substrate at 1 uM
How it was run: (§3)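 Kinase panel screen with each compound at 1 µM, in duplicate. Reactions were started with [γ-33P]ATP (800 cpm/pmol) at 5, 20 or 50 µM, chosen per enzyme to be at or below its ATP Km. Reactions were stopped with phosphoric acid and spotted onto P81 filters. Results are given as residual kinase activity.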

[4] = target: Mitogen-activated protein kinase kinase kinase kinase 2 (Homo sapiens) (UniProt Q12851); assay: Inhibition of recombinant GCK (unknown origin) assessed as residual activity using [gamma-33P]ATP as substrate at 1 uM; how it was run: as §2
[5] = target: Tyrosine-protein kinase SYK (Homo sapiens) (UniProt P43405); assay: Inhibition of recombinant SYK (unknown origin) assessed as residual activity using [gamma-33P]ATP as substrate at 1 uM; how it was run: as §3
[6] = target: Serine/threonine-protein kinase BRSK2 (Homo sapiens) (UniProt Q8IWQ3); assay: Inhibition of recombinant BRSK2 (unknown origin) assessed as residual activity using [gamma-33P]ATP as substrate at 1 uM; how it was run: as §2
[7] = target: Serine/threonine-protein kinase STK11 (Homo sapiens) (UniProt Q15831); assay: Inhibition of recombinant LKB1 (unknown origin) assessed as residual activity using [gamma-33P]ATP as substrate at 1 uM; how it was run: as §1
Serine/threonine-protein kinase STK11 (Homo sapiens), sequence (Q15831 whole entry): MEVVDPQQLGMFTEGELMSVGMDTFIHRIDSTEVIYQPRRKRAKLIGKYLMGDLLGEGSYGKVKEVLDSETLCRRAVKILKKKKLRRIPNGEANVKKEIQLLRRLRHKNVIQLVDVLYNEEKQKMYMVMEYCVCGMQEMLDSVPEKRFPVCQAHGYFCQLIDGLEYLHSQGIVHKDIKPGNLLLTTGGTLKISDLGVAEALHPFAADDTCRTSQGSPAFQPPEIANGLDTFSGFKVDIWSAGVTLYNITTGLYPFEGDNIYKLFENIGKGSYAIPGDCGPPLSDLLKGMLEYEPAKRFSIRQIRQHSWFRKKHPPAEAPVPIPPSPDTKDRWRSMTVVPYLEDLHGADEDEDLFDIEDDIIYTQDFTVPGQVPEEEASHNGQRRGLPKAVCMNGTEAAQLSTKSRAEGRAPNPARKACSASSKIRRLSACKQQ

[8] = target: Mitogen-activated protein kinase kinase kinase 5 (Homo sapiens) (UniProt Q99683); assay: Inhibition of recombinant ASK1 (unknown origin) assessed as residual activity using [gamma-33P]ATP as substrate at 1 uM; how it was run: as §2
[9] = target: Interleukin-1 receptor-associated kinase 1 (Homo sapiens) (UniProt P51617); assay: Inhibition of recombinant IRAK1 (unknown origin) assessed as residual activity using [gamma-33P]ATP as substrate at 1 uM; how it was run: as §2
[10] = target: Ephrin type-B receptor 1 (Homo sapiens) (UniProt P54762); assay: Inhibition of recombinant EPH-B1 (unknown origin) assessed as residual activity using [gamma-33P]ATP as substrate at 1 uM; how it was run: as §2
[11] = target: Serine/threonine-protein kinase TAO1 (Homo sapiens) (UniProt Q7L7X3); assay: Inhibition of recombinant TAO1 (unknown origin) assessed as residual activity using [gamma-33P]ATP as substrate at 1 uM; how it was run: as §3
[12] = target: Receptor tyrosine-protein kinase erbB-4 (Homo sapiens) (UniProt Q15303); assay: Inhibition of recombinant HER4 (unknown origin) assessed as residual activity using [gamma-33P]ATP as substrate at 1 uM; how it was run: as §2
Receptor tyrosine-protein kinase erbB-4 (Homo sapiens), sequence (Q15303 whole entry): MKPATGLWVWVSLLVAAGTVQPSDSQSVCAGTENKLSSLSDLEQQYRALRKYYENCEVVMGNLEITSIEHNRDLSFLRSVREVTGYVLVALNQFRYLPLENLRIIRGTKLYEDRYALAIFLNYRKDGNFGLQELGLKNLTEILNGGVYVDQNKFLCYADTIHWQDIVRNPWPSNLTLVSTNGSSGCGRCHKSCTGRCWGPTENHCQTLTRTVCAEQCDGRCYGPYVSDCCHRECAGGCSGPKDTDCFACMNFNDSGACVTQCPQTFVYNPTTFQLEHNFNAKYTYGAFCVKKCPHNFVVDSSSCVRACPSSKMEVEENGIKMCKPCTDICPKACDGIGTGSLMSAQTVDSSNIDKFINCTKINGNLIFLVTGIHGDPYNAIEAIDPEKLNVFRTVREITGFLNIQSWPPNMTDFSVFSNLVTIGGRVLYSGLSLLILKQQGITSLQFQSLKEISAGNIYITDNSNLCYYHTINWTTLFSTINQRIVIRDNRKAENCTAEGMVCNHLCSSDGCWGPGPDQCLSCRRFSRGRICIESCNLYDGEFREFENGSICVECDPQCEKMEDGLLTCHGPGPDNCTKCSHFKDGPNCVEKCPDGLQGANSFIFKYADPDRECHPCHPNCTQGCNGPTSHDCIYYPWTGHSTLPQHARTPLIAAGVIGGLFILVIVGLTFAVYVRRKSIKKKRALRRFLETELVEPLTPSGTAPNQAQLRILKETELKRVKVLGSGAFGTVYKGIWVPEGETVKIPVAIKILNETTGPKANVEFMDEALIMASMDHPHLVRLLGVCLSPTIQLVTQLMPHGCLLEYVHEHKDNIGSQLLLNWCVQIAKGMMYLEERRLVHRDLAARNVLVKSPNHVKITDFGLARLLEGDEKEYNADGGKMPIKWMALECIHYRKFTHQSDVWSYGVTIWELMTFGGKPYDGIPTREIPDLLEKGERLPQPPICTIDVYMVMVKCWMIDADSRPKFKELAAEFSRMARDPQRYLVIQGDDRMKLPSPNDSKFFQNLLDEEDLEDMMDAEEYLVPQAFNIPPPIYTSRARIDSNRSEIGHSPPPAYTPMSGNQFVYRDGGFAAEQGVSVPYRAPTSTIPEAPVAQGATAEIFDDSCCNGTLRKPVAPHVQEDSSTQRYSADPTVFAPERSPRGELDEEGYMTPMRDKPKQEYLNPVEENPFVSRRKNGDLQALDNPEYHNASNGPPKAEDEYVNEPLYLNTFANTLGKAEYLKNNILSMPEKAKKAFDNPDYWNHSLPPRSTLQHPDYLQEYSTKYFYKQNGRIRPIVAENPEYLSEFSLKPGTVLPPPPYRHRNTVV

[13] = target: Receptor-interacting serine/threonine-protein kinase 2 (Homo sapiens) (UniProt O43353); assay: Inhibition of recombinant RIPK2 (unknown origin) assessed as residual activity using [gamma-33P]ATP as substrate at 1 uM; how it was run: as §1
Receptor-interacting serine/threonine-protein kinase 2 (Homo sapiens), sequence (O43353 whole entry): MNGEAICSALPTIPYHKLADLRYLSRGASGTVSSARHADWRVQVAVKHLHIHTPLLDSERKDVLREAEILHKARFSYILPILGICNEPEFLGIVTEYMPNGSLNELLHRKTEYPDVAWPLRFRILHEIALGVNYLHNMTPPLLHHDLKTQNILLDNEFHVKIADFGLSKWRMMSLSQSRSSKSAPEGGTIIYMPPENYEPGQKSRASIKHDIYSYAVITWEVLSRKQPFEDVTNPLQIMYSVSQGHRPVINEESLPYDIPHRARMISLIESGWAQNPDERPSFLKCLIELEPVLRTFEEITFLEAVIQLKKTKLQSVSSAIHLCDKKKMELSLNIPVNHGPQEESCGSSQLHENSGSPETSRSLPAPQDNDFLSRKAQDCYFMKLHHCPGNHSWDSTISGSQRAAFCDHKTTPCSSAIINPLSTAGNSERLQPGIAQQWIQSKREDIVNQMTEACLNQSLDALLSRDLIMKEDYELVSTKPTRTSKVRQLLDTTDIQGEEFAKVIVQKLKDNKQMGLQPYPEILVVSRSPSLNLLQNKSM

[14] = target: Mitogen-activated protein kinase 14 (Homo sapiens) (UniProt Q16539); assay: Inhibition of recombinant p38 MAPKalpha (unknown origin) assessed as residual activity using [gamma-33P]ATP as substrate at 1 uM; how it was run: as §3
Mitogen-activated protein kinase 14 (Homo sapiens), sequence (Q16539 whole entry): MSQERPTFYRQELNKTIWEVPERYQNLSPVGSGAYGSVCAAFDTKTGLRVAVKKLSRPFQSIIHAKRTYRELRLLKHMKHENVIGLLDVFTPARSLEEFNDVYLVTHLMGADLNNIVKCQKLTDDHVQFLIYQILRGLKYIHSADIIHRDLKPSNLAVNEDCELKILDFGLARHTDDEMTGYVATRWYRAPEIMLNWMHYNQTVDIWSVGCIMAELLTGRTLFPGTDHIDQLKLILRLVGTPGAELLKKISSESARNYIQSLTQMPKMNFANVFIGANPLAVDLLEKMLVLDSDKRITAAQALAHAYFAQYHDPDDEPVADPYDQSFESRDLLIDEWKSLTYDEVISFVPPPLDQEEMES

[15] = target: Protein kinase C zeta type (Homo sapiens) (UniProt Q05513); assay: Inhibition of recombinant PKCzeta (unknown origin) assessed as residual activity using [gamma-33P]ATP as substrate at 1 uM; how it was run: as §1
Protein kinase C zeta type (Homo sapiens), sequence (Q05513 whole entry): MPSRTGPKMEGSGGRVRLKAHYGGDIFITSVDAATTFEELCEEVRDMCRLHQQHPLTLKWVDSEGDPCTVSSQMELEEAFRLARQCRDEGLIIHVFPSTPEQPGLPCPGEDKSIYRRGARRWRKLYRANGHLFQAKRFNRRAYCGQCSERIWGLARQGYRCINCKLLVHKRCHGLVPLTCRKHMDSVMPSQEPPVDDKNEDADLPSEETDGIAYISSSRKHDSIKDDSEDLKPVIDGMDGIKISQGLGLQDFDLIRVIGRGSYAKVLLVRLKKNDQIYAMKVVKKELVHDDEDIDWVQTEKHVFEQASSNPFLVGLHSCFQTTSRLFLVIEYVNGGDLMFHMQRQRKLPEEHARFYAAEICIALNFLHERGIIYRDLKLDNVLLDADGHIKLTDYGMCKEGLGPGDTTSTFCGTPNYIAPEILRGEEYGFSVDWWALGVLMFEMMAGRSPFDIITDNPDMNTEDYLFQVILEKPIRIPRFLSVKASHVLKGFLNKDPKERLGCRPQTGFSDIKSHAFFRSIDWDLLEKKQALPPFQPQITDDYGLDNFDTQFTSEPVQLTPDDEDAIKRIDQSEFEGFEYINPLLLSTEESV

[16] = target: Mitogen-activated protein kinase kinase kinase 7 (Homo sapiens) (UniProt O43318); assay: Inhibition of recombinant TAK1 (unknown origin) assessed as residual activity using [gamma-33P]ATP as substrate at 1 uM; how it was run: as §3
[17] = target: Inhibitor of nuclear factor kappa-B kinase subunit epsilon (Homo sapiens) (UniProt Q14164); assay: Inhibition of recombinant IKKepsilon (unknown origin) assessed as residual activity using [gamma-33P]ATP as substrate at 1 uM; how it was run: as §2
[18] = target: Aurora kinase B (Homo sapiens) (UniProt Q96GD4); assay: Inhibition of recombinant AURB (unknown origin) assessed as residual activity using [gamma-33P]ATP as substrate at 1 uM; how it was run: as §2
Aurora kinase B (Homo sapiens), sequence (Q96GD4 whole entry): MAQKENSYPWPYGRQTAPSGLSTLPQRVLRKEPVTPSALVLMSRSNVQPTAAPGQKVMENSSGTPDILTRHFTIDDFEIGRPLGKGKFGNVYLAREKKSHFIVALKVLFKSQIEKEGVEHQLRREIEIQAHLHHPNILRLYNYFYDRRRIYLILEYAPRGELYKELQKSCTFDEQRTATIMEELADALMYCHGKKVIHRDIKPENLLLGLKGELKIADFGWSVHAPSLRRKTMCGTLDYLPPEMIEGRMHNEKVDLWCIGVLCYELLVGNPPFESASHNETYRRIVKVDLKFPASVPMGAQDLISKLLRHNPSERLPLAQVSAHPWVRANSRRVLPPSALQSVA

[19] = target: Serine/threonine-protein kinase tousled-like 1 (Homo sapiens) (UniProt Q9UKI8); assay: Inhibition of recombinant TLK1 (unknown origin) assessed as residual activity using [gamma-33P]ATP as substrate at 1 uM; how it was run: as §3
[20] = target: Insulin-like growth factor 1 receptor (Homo sapiens) (UniProt P08069); assay: Inhibition of recombinant IGF-1R (unknown origin) assessed as residual activity using [gamma-33P]ATP as substrate at 1 uM; how it was run: as §2
Insulin-like growth factor 1 receptor (Homo sapiens), sequence (P08069 31-736 limits assumed): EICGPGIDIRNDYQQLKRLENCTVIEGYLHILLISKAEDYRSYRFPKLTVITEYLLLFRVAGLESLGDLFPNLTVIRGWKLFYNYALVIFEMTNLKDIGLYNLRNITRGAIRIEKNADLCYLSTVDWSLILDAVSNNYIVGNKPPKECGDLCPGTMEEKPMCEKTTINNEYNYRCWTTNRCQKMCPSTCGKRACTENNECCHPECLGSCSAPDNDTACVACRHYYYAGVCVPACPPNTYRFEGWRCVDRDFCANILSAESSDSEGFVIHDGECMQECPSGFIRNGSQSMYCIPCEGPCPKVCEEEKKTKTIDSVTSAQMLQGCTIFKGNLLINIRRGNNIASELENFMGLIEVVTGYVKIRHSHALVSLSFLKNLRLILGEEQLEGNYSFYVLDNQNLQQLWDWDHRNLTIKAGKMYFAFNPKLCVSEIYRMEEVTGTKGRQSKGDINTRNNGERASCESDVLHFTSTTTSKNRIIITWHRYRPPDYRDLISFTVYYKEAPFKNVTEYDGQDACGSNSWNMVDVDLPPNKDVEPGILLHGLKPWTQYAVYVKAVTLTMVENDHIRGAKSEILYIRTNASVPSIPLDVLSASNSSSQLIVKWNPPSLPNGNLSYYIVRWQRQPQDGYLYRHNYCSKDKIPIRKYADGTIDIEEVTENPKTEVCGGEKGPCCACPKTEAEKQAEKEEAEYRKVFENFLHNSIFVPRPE
Insulin-like growth factor 1 receptor (Homo sapiens), sequence (P08069 741-1367 limits assumed): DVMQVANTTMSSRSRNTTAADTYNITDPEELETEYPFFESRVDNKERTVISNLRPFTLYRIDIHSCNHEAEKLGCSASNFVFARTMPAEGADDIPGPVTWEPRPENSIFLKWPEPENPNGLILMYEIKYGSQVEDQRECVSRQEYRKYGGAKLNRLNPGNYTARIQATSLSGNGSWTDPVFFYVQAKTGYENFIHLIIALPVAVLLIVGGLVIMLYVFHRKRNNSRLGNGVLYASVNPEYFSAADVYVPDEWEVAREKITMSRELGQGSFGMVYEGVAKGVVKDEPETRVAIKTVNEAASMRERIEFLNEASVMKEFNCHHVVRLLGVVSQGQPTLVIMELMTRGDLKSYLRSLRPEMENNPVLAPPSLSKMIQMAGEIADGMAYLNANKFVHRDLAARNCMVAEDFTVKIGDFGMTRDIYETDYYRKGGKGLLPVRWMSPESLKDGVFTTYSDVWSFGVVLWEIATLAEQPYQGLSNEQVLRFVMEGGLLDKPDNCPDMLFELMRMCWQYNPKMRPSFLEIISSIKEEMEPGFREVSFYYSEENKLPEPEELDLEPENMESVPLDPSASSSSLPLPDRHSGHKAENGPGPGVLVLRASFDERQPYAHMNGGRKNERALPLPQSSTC

[21] = target: Ephrin type-A receptor 4 (Homo sapiens) (UniProt P54764); assay: Inhibition of recombinant EPH-A4 (unknown origin) assessed as residual activity using [gamma-33P]ATP as substrate at 1 uM; how it was run: as §2
[22] = target: RAC-beta serine/threonine-protein kinase (Homo sapiens) (UniProt P31751); assay: Inhibition of recombinant PKB beta (unknown origin) assessed as residual activity using [gamma-33P]ATP as substrate at 1 uM; how it was run: as §1
[23] = target: Ephrin type-B receptor 2 (Homo sapiens) (UniProt P29323); assay: Inhibition of recombinant EPH-B2 (unknown origin) assessed as residual activity using [gamma-33P]ATP as substrate at 1 uM; how it was run: as §2
[24] = target: Serine/threonine-protein kinase Nek6 (Homo sapiens) (UniProt Q9HC98); assay: Inhibition of recombinant NEK6 (unknown origin) assessed as residual activity using [gamma-33P]ATP as substrate at 1 uM; how it was run: as §1
[25] = target: Serine/threonine-protein kinase BRSK1 (Homo sapiens) (UniProt Q8TDC3); assay: Inhibition of recombinant BRSK1 (unknown origin) assessed as residual activity using [gamma-33P]ATP as substrate at 1 uM; how it was run: as §2
[26] = target: Eukaryotic translation initiation factor 2-alpha kinase 3 (Homo sapiens) (UniProt Q9NZJ5); assay: Inhibition of recombinant EIF2AK3 (unknown origin) assessed as residual activity using [gamma-33P]ATP as substrate at 1 uM; how it was run: as §2
[27] = target: MAP kinase-interacting serine/threonine-protein kinase 2 (Homo sapiens) (UniProt Q9HBH9); assay: Inhibition of recombinant MNK2 (unknown origin) assessed as residual activity using [gamma-33P]ATP as substrate at 1 uM; how it was run: as §1

Activity [1] [%] | Activity [2] [%] | Activity [3] [%] | Activity [4] [%] | Activity [5] [%] | Activity [6] [%] | Activity [7] [%] | Activity [8] [%] | Activity [9] [%] | Activity [10] [%] | Activity [11] [%] | Activity [12] [%] | Activity [13] [%] | Activity [14] [%] | Activity [15] [%] | Activity [16] [%] | Activity [17] [%] | Activity [18] [%] | Activity [19] [%] | Activity [20] [%] | Compound | other results
16 | 5 | 40 | 15 | 58 | 77 | 13 | 100 | 26 | 8 | 9 | 27 | 72 | 87 | 68 | 7 | 66 | 47 | 9 | 10 | CC[C@H](CO)Nc1nc(NC(=N)N)c2ncn(C(C)C)c2n1 | Activity [21]: 22%; Activity [22]: 111%; Activity [23]: 2%; Activity [24]: 95%; Activity [25]: 44%; Activity [26]: 17%; Activity [27]: 119%
16 | 6 | 32 | 10 | 50 | 67 | 16 | 81 | 17 | 7 | 9 | 29 | 76 | 82 | 61 | 13 | 52 | 70 | 9 | 5 | CC[C@@H](CO)Nc1nc(NC(=N)N)c2ncn(C(C)C)c2n1 | Activity [21]: 41%; Activity [22]: 103%; Activity [23]: 2%; Activity [24]: 85%; Activity [25]: 45%; Activity [26]: 11%; Activity [27]: 122%
